Values after ≈ are worked out from the molar mass of the structure shown.
What was measured:
[1] = test system: carrageenan-induced paw edema; experiment: Carrageenan induced hind paw edema assay; format: in vivo; settings: rat, 100 mg kg^−1 p.o., mean ± SEM
Method in brief: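 Rats, six per group, acclimatized one week (25 ± 2 °C, 12 h light/dark, standard pellets, water ad libitum). […] Paw volume measured by plethysmometer displacement to the lateral malleolus at 1, 3 and 6 h. Mean ± SEM.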

[2] = test system: cotton pellet induced granuloma; experiment: Cotton pellets induced granuloma assay; format: in vivo; settings: rat, 100 mg kg^−1 p.o. for 8 d, mean ± SEM
Method in brief: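 Two sterile 10 mg cotton pellets implanted ventrally in rats, six per group. […] On day 9 rats were killed under excess ether. Pellets were freed of tissue and weighed wet, then dried at 55 °C for 6 h or to constant weight. Granuloma equals dry weight minus cotton weight. Mean ± SEM.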

Escherichia coli = experiment: In vitro antibacterial MIC determination; format: cell-based
Method in brief: (§1)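 Bacteria grown on nutrient agar, subcultured to log phase in nutrient broth, then diluted in sterile saline to about 10^5–10^6 CFU mL−1. Test compounds diluted in acetone, DMSO or diethyl ether (ether preferred). Saturated disks placed on spread-plated inoculum and incubated at 37 °C for 24 h. MIC determined across different compound concentrations, with streptomycin as standard.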

Aspergillus niger = experiment: In vitro antifungal MIC, poison plate technique; format: cell-based
Bacillus subtillis = experiment: In vitro antibacterial MIC determination; format: cell-based
Method in brief: as §1

COX-2 = target: T1, COX-2 (Ovis aries, UniProt P79208); experiment: Colorimetric COX; format: biochemical, ovine; settings: read-out: % inhibition of COX, COX-2
T1 sequence (P79208 17-603): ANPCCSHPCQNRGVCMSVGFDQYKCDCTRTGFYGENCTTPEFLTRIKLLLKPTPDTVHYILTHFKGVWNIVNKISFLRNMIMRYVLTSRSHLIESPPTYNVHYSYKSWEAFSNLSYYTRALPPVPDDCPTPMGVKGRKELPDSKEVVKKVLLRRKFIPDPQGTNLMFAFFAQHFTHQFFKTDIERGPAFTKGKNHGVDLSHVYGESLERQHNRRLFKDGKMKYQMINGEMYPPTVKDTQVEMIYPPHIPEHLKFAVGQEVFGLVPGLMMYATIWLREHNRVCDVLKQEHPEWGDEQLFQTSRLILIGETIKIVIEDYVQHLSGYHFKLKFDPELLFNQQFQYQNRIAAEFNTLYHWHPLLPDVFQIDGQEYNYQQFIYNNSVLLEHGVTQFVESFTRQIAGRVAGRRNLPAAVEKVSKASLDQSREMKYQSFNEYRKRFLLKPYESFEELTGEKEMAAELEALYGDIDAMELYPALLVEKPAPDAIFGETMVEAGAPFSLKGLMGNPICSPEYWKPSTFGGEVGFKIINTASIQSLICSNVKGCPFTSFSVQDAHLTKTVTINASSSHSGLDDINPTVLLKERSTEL

Pseudomonas aeruginosa = experiment: In vitro antibacterial MIC determination; format: cell-based
Method in brief: as §1

COX-1 = target: T2, COX-1 (Ovis aries, UniProt P05979); experiment: Colorimetric COX; format: biochemical, ovine; settings: read-out: % inhibition of COX, COX-1
T2 sequence (P05979 25-600): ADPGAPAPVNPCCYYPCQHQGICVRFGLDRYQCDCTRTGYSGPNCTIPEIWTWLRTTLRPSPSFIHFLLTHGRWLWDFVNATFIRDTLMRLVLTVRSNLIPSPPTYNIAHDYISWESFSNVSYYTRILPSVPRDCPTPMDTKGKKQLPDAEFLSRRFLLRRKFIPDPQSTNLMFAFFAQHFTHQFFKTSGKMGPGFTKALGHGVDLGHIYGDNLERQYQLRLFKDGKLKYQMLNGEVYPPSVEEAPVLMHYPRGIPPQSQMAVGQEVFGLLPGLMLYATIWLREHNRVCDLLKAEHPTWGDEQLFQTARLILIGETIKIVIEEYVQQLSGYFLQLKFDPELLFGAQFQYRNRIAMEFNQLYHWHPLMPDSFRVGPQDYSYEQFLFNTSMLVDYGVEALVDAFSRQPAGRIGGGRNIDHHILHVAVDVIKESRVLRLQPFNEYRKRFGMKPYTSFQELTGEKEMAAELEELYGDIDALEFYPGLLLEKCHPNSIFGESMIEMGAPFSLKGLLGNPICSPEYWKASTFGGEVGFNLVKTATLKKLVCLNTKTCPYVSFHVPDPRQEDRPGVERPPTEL

Rhizopus arrhizus = experiment: In vitro antifungal MIC, poison plate technique; format: cell-based
Staphylococcus aureus = experiment: In vitro antibacterial MIC determination; format: cell-based
Method in brief: as §1

Aspergillus flavus = experiment: In vitro antifungal MIC, poison plate technique; format: cell-based
RAW 264.7 cells [3] = experiment: Nitrite; format: cell-based, murine; settings: RAW 264.7, 100 μM and 200 μM pre-treatment; Fig. 5
Method in brief: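 RAW 264.7 cells (1 × 10^6) seeded in flasks and left to adhere overnight. Pretreated 1 h with test compound (100 or 200 μM), then 100 μM LPS for 24 h at 37 °C, 5% CO2. Supernatant mixed with an equal volume of Griess reagent (0.1% naphthylethylenediamine and 1% sulfanilamide, 1:1, in 5% phosphoric acid) for 10 min in the dark at room temperature; A540 read. Nitrite quantified from a NaNO2 standard curve (0.1–6.25 μM), expressed as μmol NO2−/mg protein. Triplicates.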

RAW 264.7 cells [4] = experiment: MTT assay, LPS-induced inflammation in RAW 264.7; format: cell-based, murine; settings: RAW 264.7, pre-treatment 100 μM and 200 μM, then LPS; Fig. 4
Method in brief: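 Mouse RAW 264.7 macrophages kept in high-glucose DMEM with 10% heat-inactivated FBS and 1% penicillin–streptomycin at 37 °C, 5% CO2. Cells seeded at 5 × 10^5 cells per mL, pretreated 1 h with test compound (100 or 200 μM), then stimulated with […] for 24 h. Medium replaced; 0.5 mg mL−1 MTT for 3 h; formazan dissolved in DMSO; OD read at 540 nm. Percent inflammation derived by subtracting percent viability relative to control.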

Row | SMILES | Paw volume ([1]; 1 h after carrageenan) [mL] | Paw volume ([1]; 3 h after carrageenan) [mL] | Paw volume ([1]; 6 h after carrageenan) [mL] | Weight, Dry (cotton pellet) [2] [mg] | Weight, Wet (cotton pellet) [2] [mg] | MIC (Escherichia coli) [µg/mL] | MIC (Aspergillus niger) [µg/mL] | MIC (Bacillus subtillis) [µg/mL] | inhibition at 100 µM (COX-2) [%] | inhibition at 200 µM (COX-2) [%] | MIC (Pseudomonas aeruginosa) [µg/mL] | inhibition at 100 µM (COX-1) [%] | inhibition at 200 µM (COX-1) [%] | MIC (Rhizopus arrhizus) [µg/mL] | MIC (Staphylococcus aureus) [µg/mL] | MIC (Aspergillus flavus) [µg/mL] | inhibition of LPS-induced NO production (RAW 264.7 cells [3]) | anti-inflammatory activity against LPS induced cell death / inflammation (MTT) (RAW 264.7 cells [4])
1 | Cc1ccc(-c2cc(C(F)(F)F)nn2-c2ccc(S(N)(=O)=O)cc2)cc1 [Celecoxib, reference compound] | 0.80 ± 0.50 | 0.98 ± 0.92 | 1.58 ± 0.22 | 78.80 ± 3.24 | 150.14 ± 3.46 |  |  |  |  |  |  |  |  |  |  |  |  | 
2 | O=S(=O)(NC[C@@H](O)[C@@H]1CCc2cc(F)ccc2O1)c1ccc(F)cc1 [Compound 8a, N-((R)-2-((S)-6-Fluorochroman-2-yl)-2-hydroxyethyl)-4-fluorobenzenesulfonamide] |  |  |  |  |  | 30.1 ± 0.72 (≈ 81.6 µM) | 22.3 ± 0.27 (≈ 60.4 µM) | 31.6 ± 1.03 (≈ 85.5 µM) | 23.5 ± 0.55 | 38.64 ± 0.33 | 31.9 ± 1.04 (≈ 86.3 µM) | 37.3 ± 0.32 | 45.5 ± 0.77 | 22.8 ± 0.54 (≈ 61.7 µM) | 21.9 ± 0.33 (≈ 59.2 µM) | 23.1 ± 0.25 (≈ 62.4 µM) |  | 
3 | [H]/N=C(/N)N[C@H]1[C@H](O)[C@@H](O)[C@H](O[C@@H]2O[C@@H](C)[C@](O)(C=O)[C@H]2O[C@@H]2O[C@@H](CO)[C@H](O)[C@@H](O)[C@@H]2NC)[C@@H](N/C(N)=N\[H])[C@@H]1O [Streptomycin, reference compound] |  |  |  |  |  | 26.4 ± 1.12 (≈ 45.4 µM) |  | 25.4 ± 0.48 (≈ 43.7 µM) |  |  | 28.2 ± 0.8 (≈ 48.5 µM) |  |  |  | 18.6 ± 1.07 (≈ 32.1 µM) |  |  | 
4 | CC(C)COC(=O)NC[C@@H](O)[C@@H]1CCc2cc(F)ccc2O1 [Compound 9c, Isobutyl ((R)-2-((S)-6-fluorochroman-2-yl)-2-hydroxyethyl)carbamate] |  |  |  |  |  | 22.7 ± 0.26 (≈ 73 µM) | 19.3 ± 0.47 (≈ 62.1 µM) | 26.1 ± 0.3 (≈ 83.8 µM) | 24.3 ± 0.2 | 41.66 ± 0.23 | 28.8 ± 0.6 (≈ 92.5 µM) | 39.6 ± 0.08 | 51.64 ± 0.32 | 25.6 ± 0.48 (≈ 82.1 µM) | 19 ± 1.08 (≈ 61.2 µM) | 19.8 ± 0.37 (≈ 63.6 µM) |  | 
5 | COC(=O)NC[C@@H](O)[C@@H]1CCc2cc(F)ccc2O1 [Compound 9a, Methyl ((R)-2-((S)-6-fluorochroman-2-yl)-2-hydroxyethyl)carbamate] | 0.72 ± 0.72 | 1.06 ± 0.52 | 1.56 ± 0.33 |  |  | 21.7 ± 1.06 (≈ 80.6 µM) | 11.2 ± 1.08 (≈ 41.6 µM) | 20.5 ± 0.76 (≈ 76.1 µM) | 18.1 ± 0.88 | 52.42 ± 0.21 | 19.5 ± 1.25 (≈ 72.3 µM) | 50.66 ± 0.33 | 75.33 ± 0.14 | 14.2 ± 0.69 (≈ 52.7 µM) | 16.6 ± 0.35 (≈ 61.5 µM) | 12.7 ± 0.8 (≈ 47 µM) | strong inhibition | strong anti-inflammatory activity
6 | O=[N+]([O-])c1cc(S(=O)(=O)NC[C@@H](O)[C@@H]2CCc3cc(F)ccc3O2)ccc1Cl [Compound 8d, 4-Chloro-N-((R)-2-((S)-6-Fluorochroman-2-yl)-2-hydroxyethyl)-3-nitrobenzenesulfonamide] | 0.78 ± 0.88 | 1.08 ± 0.40 | 1.50 ± 0.64 |  |  | 24.2 ± 0.72 (≈ 56.1 µM) | 15.3 ± 0.15 (≈ 35.5 µM) | 18.3 ± 0.21 (≈ 42.5 µM) | 39.3 ± 0.77 | 63.88 ± 0.46 | 27.4 ± 0.65 (≈ 63.6 µM) | 53.88 ± 0.3 | 69.64 ± 0.18 | 18.6 ± 0.65 (≈ 43.3 µM) | 17.4 ± 0.4 (≈ 40.5 µM) | 17 ± 0.7 (≈ 39.6 µM) | strong inhibition | strong anti-inflammatory activity
7 | O=C(NC[C@@H](O)[C@@H]1CCc2cc(F)ccc2O1)OCC(Cl)(Cl)Cl [Compound 9b, 2,2,2-Trichloroethyl ((R)-2-((S)-6-fluorochroman-2-yl)-2-hydroxyethyl)carbamate] | 0.76 ± 0.48 | 0.88 ± 0.16 | 1.50 ± 0.25 |  |  | 21.1 ± 0.45 (≈ 54.7 µM) | 24.7 ± 0.7 (≈ 63.9 µM) | 26 ± 0.42 (≈ 67.2 µM) | 37.7 ± 0.35 | 63.6 ± 0.32 | 30.36 ± 0.22 (≈ 78.5 µM) | 43.1 ± 0.8 | 69.02 ± 0.5 | 19.2 ± 0.48 (≈ 49.8 µM) | 20.32 ± 0.06 (≈ 52.6 µM) | 23.8 ± 0.67 (≈ 61.6 µM) |  | 
8 | CCOC(=O)NC[C@@H](O)[C@@H]1CCc2cc(F)ccc2O1 [Compound 9d, Ethyl((R)-2-((S)-6-fluorochroman-2-yl)-2-hydroxyethyl)carbamate] |  |  |  |  |  | 27.2 ± 0.92 (≈ 96.1 µM) | 28.46 ± 0.14 (≈ 100 µM) | 27.7 ± 0.44 (≈ 97.6 µM) | 29.7 ± 0.75 | 38.59 ± 0.29 | 31.7 ± 0.88 (≈ 112 µM) | 41.4 ± 0.62 | 52.16 ± 0.3 | 31.3 ± 0.45 (≈ 110 µM) | 18.1 ± 0.8 (≈ 63.8 µM) | 25.2 ± 0.66 (≈ 89 µM) |  | 

— article PMC8694313 (RSC Advances, 2021)
